Screening results deposited in PubChem by several laboratories.
The list is not random: actives were taken first. Their share in the collection is about 2.7%.
NR1D1 modulator = modulators of Rev-erb alpha DNA binding, primary screen, biochemical, FITC-DNA, fluorescence polarization, uHTS; Rev-erbα–FITC-DNA binding, 90 min; activity, % at 10 µM; hit rate 0.79% among 370,000; AID 1259318, 2017;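 active = activity above about 14%, limit read from the data; passing the limit was not always enough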
NR2E3 ag-1 = NR2E3 agonists in two-hybrid cells, primary screen, cell-based, luminescence, CHO-S, Gal4-NCOR/VP16-NR2E3; Photoreceptor-specific nuclear receptor (Homo sapiens), Q9Y5X4; luciferase; inhibition of corepressor binding, % at 3.98 µM; hit rate 0.35% among 360,000; AID 602229, 2012;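 active = inhibition above the mean of all tested compounds plus 3 SD, cut at about 70% in these data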;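 note: higher means lower luciferase signal from less NR2E3 corepressor binding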
Target sequence (Q9Y5X4 whole entry, looked up, the tested form may be a part): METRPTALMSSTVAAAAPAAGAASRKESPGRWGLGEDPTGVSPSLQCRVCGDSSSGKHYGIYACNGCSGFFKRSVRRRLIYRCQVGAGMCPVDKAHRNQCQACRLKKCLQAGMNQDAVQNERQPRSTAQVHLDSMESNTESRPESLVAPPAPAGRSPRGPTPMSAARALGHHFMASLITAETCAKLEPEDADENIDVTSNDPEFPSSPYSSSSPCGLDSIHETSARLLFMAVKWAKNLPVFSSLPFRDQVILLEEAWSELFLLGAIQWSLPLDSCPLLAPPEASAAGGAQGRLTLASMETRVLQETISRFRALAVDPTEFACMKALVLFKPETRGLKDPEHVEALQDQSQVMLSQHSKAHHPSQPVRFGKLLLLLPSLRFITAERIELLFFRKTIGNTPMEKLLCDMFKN
MC4R antag cAMP = MC4R antagonists of cAMP signaling, primary screen, cell-based, TR-FRET, antagonist arm of biased-ligand search; inhibition, % at 6.5 µM; hit rate 0.48% among 360,000; MC4R-expressing cells, MTII-stimulated cAMP, LANCE TR-FRET;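 active = inhibition above its plate's cutoff, the mean of tested wells on that plate plus 3 SD, cut at about 29% in these data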
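material = U2OS cells stably expressing human melanocortin 4 receptor (MC4R) | also added = Melanotan II challenge | dosing = single nominal compound dose of 6.5 µM | detection = TR-FRET with Eu-cAMP and labeled anti-cAMP, 671 nm | replication = singlicate | timing = compound 30 min, challenge 1 h, detection 1 h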
MC4R ag barr = MC4R agonists recruiting beta-arrestin, primary screen, cell-based, luminescence, agonist arm of biased-ligand search; Melanocortin receptor 4 (Homo sapiens), P32245; activation, % at 8.9 µM; U2OS MC4R beta-arrestin complementation; percent of melanotan II response, DMSO zero; hit rate 0.98% among 360,000;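 active = activation above a per-plate cutoff, the mean activation of sample wells on that plate plus 3 SD, cut at about 8% in these data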
NR2E3 ag-2 = inhibitors of NR2E3-RetCOR corepressor binding, primary screen, NR2E3 agonist project, biochemical, TR-FRET, GST-NR2E3, biotin-RetCOR; 1536-well; inhibition of corepressor binding, % at 4.78 µM; hit rate 0.12% among 320,000; AID 2300, 2010;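 active = percent inhibition above the cutoff of mean plus 3 SD of all tested compounds, set per screening campaign, cut at about 20% in these data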
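System: GST-NR2E3 and biotin-RetCOR proteins; probe or stimulus: 7 nM biotin-RetCOR; doses: compound at 4.8 µM, single dose; schedule: Compound–protein incubation for 5 h at 4 °C; detection: time-resolved FRET; read-out: percent inhibition; controls: biotin wells as high control, 0.6% DMSO wells as low control; format: 1536-well plates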
PG9 binder = binders of HIV-1 gp120 antibody PG9, primary screen, biochemical, TR-FRET; HIV-1 gp120 / PG9 antibody interaction; TR-FRET gp120-PG9 antibody binding; inhibition, % at 6.7 µM; hit rate 0.43% among 360,000; in the data active = inhibition above about 8.5%
NR1D1 mod conf = modulators of Rev-erb alpha DNA binding, confirmation, biochemical, FITC-DNA, fluorescence polarization, single point; shares compounds with NR1D1 modulator; 90 min; activation, % at 25 µM; hit rate 61% among 3,000;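 active = activation at or above a set limit, or at least 3 SD above the negative control mean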
RORg DNA counter = modulation of RORgamma DNA binding, dose response, counter-screen for Rev-erb alpha modulator project, biochemical, fluorescence polarization, FITC-DNA | shares compounds with NR1D1 modulator | purified RORgamma protein-FITC-DNA binding | IC50, µM | hit rate 8% among 910 | AID 1259320, 2017;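 active = Compounds whose fitted half-maximal concentration for disrupting protein-DNA binding is below 10 micromolar; the record names Rev-erb in its text, so the target is in doubt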
A number is an active result; – = inactive; · = no result shown.

SMILES | NR1D1 modulator | NR2E3 ag-1 | MC4R antag cAMP | MC4R ag barr | NR2E3 ag-2 | PG9 binder | NR1D1 mod conf | others
Cc1cccc(N2C(=O)CC(Sc3nc(-c4ccccc4)c4cc(Cl)ccc4n3)C2=O)c1 (centres undefined) | 20.3 | – | – | – | – | – | –
N#Cc1c(N)nc(Sc2ccc(Cl)cc2)c(C#N)c1-c1ccccc1Cl | 63.5 | – | – | – | – | – | 43.3 | RORg DNA counter=–
COc1ccc(OC)c2c1sc(=NC(=O)C1CCCCC1)n2C | 44 | – | – | – | – | – | –
CCN1CCCCC(NC(=O)c2cccc(C(F)(F)F)c2)C1=O (centres undefined) | – | · | · | · | · | · | ·
O=Cc1ccc(OC(=O)C2CC(=O)N(c3ccc(F)cc3)C2)cc1 (centres undefined) | – | – | – | – | – | – | ·
COc1ccc(C(=O)C2CCCN(Cc3ccc4nonc4c3)C2)cc1F (centres undefined) | – | – | – | – | – | – | ·
CC(C)(C)c1nnc(NS(=O)(=O)c2cc(Cl)ccc2Cl)s1 | – | – | – | – | – | – | ·
Cc1nn(-c2ccc(F)cc2)c2c1cc(C#N)c1nc3ccccc3n12 | 60 | – | – | – | – | – | 39
Cc1ccc2c(c1)c(/C=C/c1cc[n+](C)cc1)c(C)n2C | 280.3 | – | – | – | · | – | 223.5 | RORg DNA counter=–
Cc1nc(NC(=O)c2ccc(Br)o2)ccc1Br | – | – | – | – | · | – | ·
COc1ccc(NC(=O)Cn2c3ccc(OC)cc3c3nc4n(c(=O)c32)CCS4)cc1 | – | – | – | – | – | – | ·
Cc1ccc(C)c(NC(=O)CN(C)C(=O)c2ccc(-c3ccc(Cl)cc3)o2)c1 | 25.6 | – | – | – | – | – | 17.8
CC(C)(C)CC(=O)Nc1nnc(C(F)(F)F)s1 | – | – | – | – | – | – | ·
CCOC(=O)CNC(=O)N(CCOC)CC1CCCN(C2Cc3ccccc3C2)C1 (centres undefined) | – | – | – | – | – | – | ·
CC(=O)C1=C(O)C(=O)N(c2ccc(O)cc2)C1c1ccccc1 (centres undefined) | – | – | – | – | – | – | ·
CCOC(=O)c1c(NC2=NS(=O)(=O)c3ccccc32)sc2c1CCC(C)C2 (centres undefined) | 41.4 | – | – | – | – | – | –
COc1cc(SC)ccc1C(=O)Nc1ccc(S(=O)(=O)N2CCCC2)cc1 | 57.2 | – | – | – | – | – | 29.6
Nc1nnnn1/N=C/c1ccccc1OCc1ccc(Cl)cc1Cl | – | – | – | – | – | – | ·
O=C(Cn1cc(C(F)(F)F)cc(Cl)c1=O)Nc1cc(Cl)cc(Cl)c1 | 58.6 | – | – | – | – | – | 26.8
COc1ccc2nc(SCc3cccnc3)c(C#N)cc2c1 | 86 | – | – | – | – | – | 56 | RORg DNA counter=–
CC(=O)c1sc(-c2ccccc2)cc1NS(=O)(=O)c1ccccc1 | – | – | – | – | – | – | ·
CCC(=O)N1CC2(C)CN(C(=O)CC)CC(C)(C1)C2 | – | – | – | – | – | – | ·
COc1ccc(-n2c(COc3ccc(C)cc3)nnc2SCC(=O)c2ccc(-c3ccccc3)cc2)cc1 | 44.5 | · | · | · | · | · | 27.8
CC1CN(C(=O)N2c3ccccc3Sc3ccccc32)C(C)CC1=O (centres undefined) | 43.8 | – | – | – | – | – | 60.4
